Assay results from ChEMBL document CHEMBL2034842, “Synthesis, anti-Candida activity, and cytotoxicity of new (4-(4-iodophenyl)thiazol-2-yl)hydrazine derivatives” (Eur J Med Chem, 2012).
≈ marks a conversion by molar mass, not a printed value.

Tests used:
Escherichia coli = test: Antibacterial activity against Escherichia coli after 18 to 22 hrs by […]; type: functional
Proteus vulgaris = test: Antibacterial activity against Proteus vulgaris after 18 to 22 hrs by […]; type: functional
Klebsiella aerogenes = test: Antibacterial activity against Enterobacter aerogenes after 18 to 22 hrs by […]; type: functional
Klebsiella pneumoniae = test: Antibacterial activity against Klebsiella pneumoniae after 18 to 22 hrs by […]; type: functional
Staphylococcus aureus = test: Antibacterial activity against Staphylococcus aureus after 18 to 22 hrs by […]; type: functional
Staphylococcus warneri = test: Antibacterial activity against Staphylococcus warneri after 18 to 22 hrs by […]; type: functional
Streptococcus pyogenes = test: Antibacterial activity against Streptococcus pyogenes after 18 to 22 hrs by […]; type: functional
Enterococcus faecalis = test: Antibacterial activity against Enterococcus faecalis after 18 to 22 hrs by […]; type: functional
Candida albicans = test: Antifungal activity against 10 strains of Candida albicans after 24 hrs by […]; type: functional
Pichia kudriavzevii = test: Antifungal activity against 3 strains of Candida krusei after 24 hrs by […]; type: functional
Candida parapsilosis = test: Antifungal activity against 4 strains of Candida parapsilosis after 24 hrs by […]; type: functional; conditions: Lodderomyces parapsilosis
[Candida] sake = Antifungal activity against 2 strains of Candida sake after 24 hrs by […]; type: functional; conditions: Fermentozyma sake
Nakaseomyces glabratus = test: Antifungal activity against 4 strains of Candida glabrata after 24 hrs by […]; type: functional
Candida tropicalis = test: Antifungal activity against 4 strains of Candida tropicalis after 24 hrs by […]; type: functional
HEp-2 [1] = test: Antiproliferative activity against human Hep2 cells assessed as cell survival fraction after 24 hrs by MTT assay; type: cell-based; conditions: HEp-2, 24 h
Procedure, shortened: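 Hep2 laryngeal carcinoma cells seeded in triplicate at 1 × 10^5/well in serum-free DMEM. Exposed 24 h at 37 °C, 5% CO2, to six concentrations ([…]); DMSO ≤0.5%. MTT reagent added for 2 h at 37 °C, then detergent for 2 h at room temperature in the dark. OD550 minus OD650 read. EC50 from ≥3 independent experiments.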

[2] = Antiproliferative activity against human Hep2 cells assessed as cell survival fraction at 100 ug/mL after 24 hrs by MTT assay; type: cell-based; conditions: HEp-2 cells, read-out: Survival
Procedure, shortened: (§1)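 Hep2 (human laryngeal carcinoma) cells maintained in DMEM + 10% FBS + 1% pen/strep, 37 °C, 5% CO2. Seeded in triplicate at 1 × 10^5/well in serum-free medium and exposed 24 h at 37 °C to six compound concentrations (100–0.05). DMSO stock diluted in medium, final DMSO ≤0.5%. MTT reagent added for 2 h at 37 °C, then detergent for 2 h at RT in the dark. Read as OD550 minus OD650.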

[3] = Antiproliferative activity against human Hep2 cells assessed as cell survival fraction at 50 ug/mL after 24 hrs by MTT assay; type: cell-based; conditions: HEp-2 cells, read-out: Survival; procedure, shortened: as §1
[4] = Antiproliferative activity against human Hep2 cells assessed as cell survival fraction at 10 ug/mL after 24 hrs by MTT assay; type: cell-based; conditions: HEp-2 cells, read-out: Survival; procedure, shortened: as §1
[5] = Antiproliferative activity against human Hep2 cells assessed as cell survival fraction at 5 ug/mL after 24 hrs by MTT assay; type: cell-based; conditions: HEp-2 cells, read-out: Survival; procedure, shortened: as §1
[6] = Antiproliferative activity against human Hep2 cells assessed as cell survival fraction at 0.5 ug/mL after 24 hrs by MTT assay; type: cell-based; conditions: HEp-2 cells, read-out: Survival; procedure, shortened: as §1
[7] = Antiproliferative activity against human Hep2 cells assessed as cell survival fraction at 0.05 ug/mL after 24 hrs by MTT assay; type: cell-based; conditions: HEp-2 cells, read-out: Survival; procedure, shortened: as §1
HEp-2 [8] = test: Cytotoxicity against human Hep2 cells assessed as cell survival fraction after 24 hrs by trypan blue exclusion method; type: cell-based; conditions: HEp-2, 24 h
Procedure, shortened: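 Hep2 cells in DMEM with 10% FBS and 1% penicillin-streptomycin, at 37 °C, 5% CO2, grown to 60–70% confluency. Seeded at 1 × 10^5/mL and exposed 24 h to six concentrations ([…]); DMSO ≤0.5%. Controls were cells alone, cells with DMSO, and 1 mM nitroprusside. Scraped cells mixed 1:1 with 0.4% trypan blue; blue cells counted as dead by hemocytometer, two operators. EC50 from ≥3 independent experiments.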

[9] = Cytotoxicity against human Hep2 cells assessed as cell survival fraction at 100 ug/mL after 24 hrs by trypan blue exclusion method; type: cell-based; conditions: HEp-2 cells, read-out: Survival
Procedure, shortened: (§2)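 Hep2 cells grown in DMEM + 10% FBS + 1% pen/strep at 37 °C, 5% CO2, used at 60–70% confluency. Exponential-phase cells (1 × 10^5/mL) incubated 24 h with six concentrations (100–0.05), final DMSO ≤0.5%. Controls were cells alone or cells + DMSO, with 1 mM sodium nitroprusside as positive control. Cells scraped off, mixed 1:1 with 0.4% trypan blue and counted on a hemocytometer by two operators. Blue cells were scored dead; results given as % viable cells.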

[10] = Cytotoxicity against human Hep2 cells assessed as cell survival fraction at 50 ug/mL after 24 hrs by trypan blue exclusion method; type: cell-based; conditions: HEp-2 cells, read-out: Survival; procedure, shortened: as §2
[11] = Cytotoxicity against human Hep2 cells assessed as cell survival fraction at 10 ug/mL after 24 hrs by trypan blue exclusion method; type: cell-based; conditions: HEp-2 cells, read-out: Survival; procedure, shortened: as §2
[12] = Cytotoxicity against human Hep2 cells assessed as cell survival fraction at 5 ug/mL after 24 hrs by trypan blue exclusion method; type: cell-based; conditions: HEp-2 cells, read-out: Survival; procedure, shortened: as §2
[13] = Cytotoxicity against human Hep2 cells assessed as cell survival fraction at 0.5 ug/mL after 24 hrs by trypan blue exclusion method; type: cell-based; conditions: HEp-2 cells, read-out: Survival; procedure, shortened: as §2
[14] = Cytotoxicity against human Hep2 cells assessed as cell survival fraction at 0.05 ug/mL after 24 hrs by trypan blue exclusion method; type: cell-based; conditions: HEp-2 cells, read-out: Survival; procedure, shortened: as §2

Row | SMILES | MIC (Escherichia coli) [µg/mL] | MIC (Proteus vulgaris) [µg/mL] | MIC (Klebsiella aerogenes) [µg/mL] | MIC (Klebsiella pneumoniae) [µg/mL] | MIC (Staphylococcus aureus) [µg/mL] | MIC (Staphylococcus warneri) [µg/mL] | MIC (Streptococcus pyogenes) [µg/mL] | MIC (Enterococcus faecalis) [µg/mL] | MIC (Candida albicans) [µg/mL] | MIC (Pichia kudriavzevii) [µg/mL] | MIC (Candida parapsilosis) [µg/mL] | MIC ([Candida] sake) [µg/mL] | MIC (Nakaseomyces glabratus) [µg/mL] | MIC (Candida tropicalis) [µg/mL] | EC50 (HEp-2 [1]) [µg/mL] | viability at 24 h, 100 ug/mL [2] [%] | viability at 24 h, 50 ug/mL [3] [%] | viability at 24 h, 10 ug/mL [4] [%] | viability at 24 h, 5 ug/mL [5] [%] | viability at 24 h, 0.5 ug/mL [6] [%] | other results
1 | CC1CCC/C1=N\Nc1nc(-c2ccc(I)cc2)cs1 (stereo unspecified) | 32 (≈ 80.5 µM) | 32 (≈ 80.5 µM) | > 128 | > 128 | 32 (≈ 80.5 µM) | 32 (≈ 80.5 µM) | 8 (≈ 20.1 µM) | 32 (≈ 80.5 µM) | 0.25 (≈ 0.629 µM) | 2 (≈ 5.03 µM) | 2 (≈ 5.03 µM) | 32 (≈ 80.5 µM) | 2 (≈ 5.03 µM) | 0.5 (≈ 1.26 µM) | 30 (≈ 75.5 µM) | 6 | 12 | 36 | 60 | 90 | viability at 24 h, 0.05 ug/mL [7]: 100%; EC50 (HEp-2 [8]): 30 µg/mL (≈ 75.5 µM); viability at 24 h, 100 ug/mL [9]: 0%; viability at 24 h, 50 ug/mL [10]: 0%; viability at 24 h, 10 ug/mL [11]: 70%; viability at 24 h, 5 ug/mL [12]: 67%; viability at 24 h, 0.5 ug/mL [13]: 89%; viability at 24 h, 0.05 ug/mL [14]: 92%
2 | C/C(=N\Nc1nc(-c2ccc(I)cc2)cs1)c1ccncc1 | 16 (≈ 38.1 µM) | 16 (≈ 38.1 µM) | > 128 | > 128 | 8 (≈ 19 µM) | 8 (≈ 19 µM) | 4 (≈ 9.52 µM) | 4 (≈ 9.52 µM) | 0.25 (≈ 0.595 µM) | 2 (≈ 4.76 µM) | 2 (≈ 4.76 µM) | 4 (≈ 9.52 µM) | 2 (≈ 4.76 µM) | 0.5 (≈ 1.19 µM) | 25 (≈ 59.5 µM) | 0 | 10 | 35 | 58 | 95 | viability at 24 h, 0.05 ug/mL [7]: 95%; EC50 (HEp-2 [8]): 30 µg/mL (≈ 71.4 µM); viability at 24 h, 100 ug/mL [9]: 0%; viability at 24 h, 50 ug/mL [10]: 37%; viability at 24 h, 10 ug/mL [11]: 30%; viability at 24 h, 5 ug/mL [12]: 66%; viability at 24 h, 0.5 ug/mL [13]: 85%; viability at 24 h, 0.05 ug/mL [14]: 90%
3 | CCCCC/C(C)=N/Nc1nc(-c2ccc(I)cc2)cs1 | > 128 | > 128 | > 128 | > 128 | 32 (≈ 77.4 µM) | 32 (≈ 77.4 µM) | 8 (≈ 19.4 µM) | 32 (≈ 77.4 µM) | 0.25 (≈ 0.605 µM) | 2 (≈ 4.84 µM) | 2 (≈ 4.84 µM) | 32 (≈ 77.4 µM) | 2 (≈ 4.84 µM) | 0.5 (≈ 1.21 µM) | 42 (≈ 102 µM) | 0 | 22 | 89 | 90 | 100 | viability at 24 h, 0.05 ug/mL [7]: 100%; EC50 (HEp-2 [8]): 62 µg/mL (≈ 150 µM); viability at 24 h, 100 ug/mL [9]: 33%; viability at 24 h, 50 ug/mL [10]: 42%; viability at 24 h, 10 ug/mL [11]: 83%; viability at 24 h, 5 ug/mL [12]: 90%; viability at 24 h, 0.5 ug/mL [13]: 95%; viability at 24 h, 0.05 ug/mL [14]: 98%
4 | CCC/C(C)=N/Nc1nc(-c2ccc(I)cc2)cs1 | > 128 | > 128 | > 128 | 32 (≈ 83.1 µM) | 32 (≈ 83.1 µM) | 32 (≈ 83.1 µM) | 4 (≈ 10.4 µM) | 32 (≈ 83.1 µM) | 0.25 (≈ 0.649 µM) | 4 (≈ 10.4 µM) | 2 (≈ 5.19 µM) | 32 (≈ 83.1 µM) | 2 (≈ 5.19 µM) | 0.5 (≈ 1.3 µM) | 45 (≈ 117 µM) | 0 | 62 | 68 | 72 | 98 | viability at 24 h, 0.05 ug/mL [7]: 100%; viability at 24 h, 100 ug/mL [9]: 60%; viability at 24 h, 50 ug/mL [10]: 63%; viability at 24 h, 10 ug/mL [11]: 60%; viability at 24 h, 5 ug/mL [12]: 65%; viability at 24 h, 0.5 ug/mL [13]: 75%; viability at 24 h, 0.05 ug/mL [14]: 92%
